“Also recorded” adds a separate entry of the source. Where two headings read alike, the source gives them in different places. Where a SMILES comes first, the peptide text is derived from it. The star is where a group is joined. Dnp = O=[N+]([O-])c1ccc(*)c([N+](=O)[O-])c1
Tests used:
LPA3 [1] = molecular target: T1, LPA3 (Homo sapiens, UniProt Q9UBY5); experiment: LPA receptor-promoted intracellular Ca2+ mobilization, LPA3; type: cell-based; conditions: for LPA3 antagonist activity (in words): Ca2+ assay; for % inhibition at 10μM: Table 3, LPA3 inhibition
T1 sequence (Q9UBY5 1-353): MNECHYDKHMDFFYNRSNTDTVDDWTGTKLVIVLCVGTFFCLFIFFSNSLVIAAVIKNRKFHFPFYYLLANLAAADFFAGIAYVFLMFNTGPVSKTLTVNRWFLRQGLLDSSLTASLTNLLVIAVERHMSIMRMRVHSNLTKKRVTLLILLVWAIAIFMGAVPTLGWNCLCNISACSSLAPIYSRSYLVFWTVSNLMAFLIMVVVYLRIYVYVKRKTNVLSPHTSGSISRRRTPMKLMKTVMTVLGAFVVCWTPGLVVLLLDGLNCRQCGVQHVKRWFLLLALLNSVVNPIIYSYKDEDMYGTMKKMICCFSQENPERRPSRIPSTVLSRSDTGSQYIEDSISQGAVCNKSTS

LPA1 [2] = molecular target: T2, LPA1 (Homo sapiens, UniProt Q92633); conditions: read-out: IC50 LPA1; previously reported antagonists; NE no effect; cited from earlier work
LPA2 [3] = molecular target: T3, LPA2 (Homo sapiens, UniProt Q9HBW0); conditions: previously reported antagonists, cited from earlier work; for IC50: read-out: IC50 LPA2, NE no effect
LPA3 [4] = molecular target: T1, LPA3; conditions: previously reported antagonists, cited from earlier work
LPA4 [5] = molecular target: T4, LPA4 (Homo sapiens, UniProt Q99677); conditions: read-out: IC50 LPA4; previously reported antagonists; NE no effect; cited from earlier work
LPA5 [6] = molecular target: T5, LPA5 (Homo sapiens, UniProt Q9H1C0); conditions: read-out: IC50 LPA5; previously reported antagonists; NE no effect; cited from earlier work
LPA1 [7] = molecular target: T2, LPA1; experiment: LPA receptor-promoted intracellular Ca2+ mobilization, LPA1; type: cell-based; conditions: for LPA1 antagonist activity (in words): Ca2+ assay; for IC50: read-out: IC50 LPA1, dose response
Method in brief: (§1)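 Cells stably expressing the given LPA receptor were plated and cultured overnight, then moved to serum-free medium for 4-6 h and loaded with fura-2. Intracellular Ca2+ was read on a plate fluorometer as the ratio of 520 nm emission under 340 vs 380 nm excitation. Test compounds were dissolved in methanol, diluted in buffer, and run in quadruplicate. IC50 was taken from concentration-response curves.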

LPA2 [8] = molecular target: T3, LPA2; experiment: LPA receptor-promoted intracellular Ca2+ mobilization, LPA2; type: cell-based; conditions: read-out: IC50 LPA2; dose response
Method in brief: as §1

LPA4 [9] = molecular target: T4, LPA4; experiment: LPA receptor-promoted intracellular Ca2+ mobilization, LPA4; type: cell-based; conditions: read-out: IC50 LPA4; dose response
Method in brief: as §1

LPA5 [10] = molecular target: T5, LPA5; experiment: LPA receptor-promoted intracellular Ca2+ mobilization, LPA5; type: cell-based; conditions: for IC50: read-out: IC50 LPA5, dose response
Method in brief: as §1

[11] = 10 μM compound against 200 nM LPA

T2 sequence (Q92633 whole entry, species assumed): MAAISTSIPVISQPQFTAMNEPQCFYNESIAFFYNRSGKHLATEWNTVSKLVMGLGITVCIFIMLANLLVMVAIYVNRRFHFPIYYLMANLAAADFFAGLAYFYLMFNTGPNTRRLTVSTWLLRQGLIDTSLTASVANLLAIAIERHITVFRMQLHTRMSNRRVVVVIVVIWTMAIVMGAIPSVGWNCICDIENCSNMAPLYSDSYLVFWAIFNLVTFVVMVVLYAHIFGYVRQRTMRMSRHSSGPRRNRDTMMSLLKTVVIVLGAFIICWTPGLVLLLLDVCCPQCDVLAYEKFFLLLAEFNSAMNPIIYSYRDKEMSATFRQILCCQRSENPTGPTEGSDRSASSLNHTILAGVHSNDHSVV
T4 sequence (Q99677 whole entry, species assumed): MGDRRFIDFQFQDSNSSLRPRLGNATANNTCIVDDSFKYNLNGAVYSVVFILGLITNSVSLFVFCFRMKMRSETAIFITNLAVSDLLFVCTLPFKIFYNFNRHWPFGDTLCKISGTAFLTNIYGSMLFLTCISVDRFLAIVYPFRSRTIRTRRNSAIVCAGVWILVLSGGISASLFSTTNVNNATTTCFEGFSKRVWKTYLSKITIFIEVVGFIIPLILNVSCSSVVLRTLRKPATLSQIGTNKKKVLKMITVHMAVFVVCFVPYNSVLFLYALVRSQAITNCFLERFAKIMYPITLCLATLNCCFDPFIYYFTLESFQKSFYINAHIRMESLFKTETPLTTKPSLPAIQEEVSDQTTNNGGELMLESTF
T5 sequence (Q9H1C0 whole entry, species assumed): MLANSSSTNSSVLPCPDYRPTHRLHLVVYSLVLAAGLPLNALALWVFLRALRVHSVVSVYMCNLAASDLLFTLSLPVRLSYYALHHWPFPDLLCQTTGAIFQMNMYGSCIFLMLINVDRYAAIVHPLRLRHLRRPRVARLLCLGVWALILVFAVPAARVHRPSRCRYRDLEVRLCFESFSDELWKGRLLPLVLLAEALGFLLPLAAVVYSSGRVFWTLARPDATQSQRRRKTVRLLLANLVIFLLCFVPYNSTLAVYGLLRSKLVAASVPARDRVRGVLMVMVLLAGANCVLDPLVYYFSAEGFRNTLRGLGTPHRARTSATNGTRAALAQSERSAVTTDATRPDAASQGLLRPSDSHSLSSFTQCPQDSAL
T3 sequence (Q9HBW0 whole entry, species assumed): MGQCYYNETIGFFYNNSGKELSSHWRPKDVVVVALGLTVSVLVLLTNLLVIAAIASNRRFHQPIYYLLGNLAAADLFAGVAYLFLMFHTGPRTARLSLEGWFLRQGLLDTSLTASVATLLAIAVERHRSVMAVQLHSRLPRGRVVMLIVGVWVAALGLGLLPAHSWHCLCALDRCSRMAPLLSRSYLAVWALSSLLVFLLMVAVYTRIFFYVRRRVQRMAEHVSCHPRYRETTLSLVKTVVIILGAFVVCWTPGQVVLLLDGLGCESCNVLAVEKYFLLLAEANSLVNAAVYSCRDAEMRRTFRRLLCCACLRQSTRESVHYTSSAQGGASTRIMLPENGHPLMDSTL

For `Cc1ccc(Oc2ccc3c(c2)C(=O)N(CC2CCCO2)C3=O)cc1` (stereo not shown) [Compound 14], the “LPA3 antagonist activity (in words)” value (LPA3 [1]) was “not active”.
In the case of `O=C(O)/C=C/C(=O)Nc1cccc(NC(=O)/C=C/C(=O)O)c1C(=O)O` [Compound 3], the IC50 (LPA1 [2]) is listed as over 10 µM, the “Imax LPA2” value (LPA2 [3]) is listed as 53.3% and the “Imax LPA3” value (LPA3 [4]) is listed as 81.7%. The IC50 (LPA4 [5]) was over 10 µM and the IC50 (LPA5 [6]) was over 10 µM.
For `Cc1ccc(Oc2ccc3c(c2)C(=O)N(CC(=O)O)C3=O)cc1` [Compound 12], the “LPA1 antagonist activity (in words)” value (LPA1 [7]) was “LPA1 antagonists”, the IC50 (LPA2 [8]) was over 10 µM and the IC50 (LPA4 [9]) was over 10 µM. For the same compound, the IC50 (LPA5 [10]) was over 10 µM.
For `NCC(=O)N[C@@H](CSc1ccc([N+](=O)[O-])cc1[N+](=O)[O-])C(=O)N[C@@H](CCC(=O)O)C(=O)O` [Compound 1] (H-Gly-Cys(Dnp)-Glu-OH), the IC50 (LPA1 [2]) is given as over 10 µM, the IC50 (LPA2 [3]) is given as over 10 µM and the “Imax LPA3” value (LPA3 [4]) is given as 69.8%. For the same compound, the IC50 (LPA4 [5]) was over 10 µM and the IC50 (LPA5 [6]) was over 10 µM.
For `O=C(O)CN1C(=O)c2ccc(C(=O)c3cccc([N+](=O)[O-])c3)cc2C1=O` [Compound 15], the “% inhibition at 10μM” value (LPA3 [1]; [11]) was “Agonist”.
In the case of `O=C(O)/C=C/C(=O)Nc1ccc(Oc2cccc(Oc3ccc(NC(=O)/C=C/C(=O)O)cc3)c2)cc1` [Compound 4], the IC50 (LPA4 [5]) is listed as over 10 µM and the IC50 (LPA5 [6]) is listed as over 10 µM.
In the case of `O=C1c2ccc(Oc3cccc([N+](=O)[O-])c3)cc2C(=O)N1Cc1cccnc1` [Compound 8], the “LPA3 antagonist activity (in words)” value (LPA3 [1]) is reported as “active”.
In the case of `O=C(O)c1ccc2c(c1)C(=O)N(c1cccc(Oc3ccc([N+](=O)[O-])cc3)c1)C2=O` [Compound 20], the “LPA1 antagonist activity (in words)” value (LPA1 [7]) is reported as “LPA1 antagonists”, the IC50 (LPA2 [8]) is reported as over 10 µM and the “fold increase in potency compared to compound 5” value (LPA3 [1]; LPA3 IC50 versus compound 5) is reported as 6 fold. The “% inhibition at 10μM” value (LPA3 [1]; [11]) was over 50%, the IC50 (LPA4 [9]) was over 10 µM and the “LPA5 antagonist activity (in words)” value (LPA5 [10]; Ca2+ assay) was “LPA5 antagonist”.
In the case of `O=C(O)CN1C(=O)c2ccc(Oc3ccc([N+](=O)[O-])cc3)cc2C1=O` [Compound 11], the IC50 (LPA1 [7]) is reported as over 10 µM, the IC50 (LPA2 [8]) is reported as over 10 µM and the “LPA3 antagonist activity (in words)” value (LPA3 [1]) is reported as “no inhibition; also recorded: no activity”. The “LPA3 antagonist activity (in words)” value (LPA3 [1]; listed as compound 11) was “no antagonist activity”, the IC50 (LPA3 [1]; read-out: IC50 LPA3, dose response, activation by 200 nM LPA) was over 10 µM and the inhibition at 10 µM (LPA3 [1]; read-out: Percent inhibiton at 10μM, Table 2, 10 μM compound against 200 nM LPA) was under 10%. For the same compound, the IC50 (LPA4 [9]) was over 10 µM and the IC50 (LPA5 [10]) was over 10 µM.
For `O=C(O)/C=C/C(=O)Nc1cccc(NC(=O)/C=C/C(=O)O)c1` [Compound 2], the IC50 (LPA3 [4]; read-out: IC50 LPA3, NE no effect) is given as over 10 µM, the IC50 (LPA4 [5]) is given as over 10 µM and the IC50 (LPA5 [6]) is given as over 10 µM.
`O=C(O)CN1C(=O)c2ccc(Oc3cccc([N+](=O)[O-])c3)cc2C1=O` [Compound 5, [5-(3-nitrophenoxy)-1,3-dioxo-1,3-dihydro-2-isoindol-2-yl]acetic acid] gave an IC50 (LPA1 [7]) of over 10 µM, an IC50 (LPA2 [8]) of over 10 µM and an IC50 (LPA4 [9]) of over 10 µM. The IC50 (LPA5 [10]) was over 10 µM, the IC50 (LPA1 [2]) was over 10 µM and the IC50 (LPA2 [3]) was over 10 µM. The IC50 (LPA4 [5]) was over 10 µM and the IC50 (LPA5 [6]) was over 10 µM.
For `O=C(O)COc1ccc(N2C(=O)c3ccc(Oc4cccc([N+](=O)[O-])c4)cc3C2=O)cc1` [Compound 6], the “% inhibition at 10μM” value (LPA3 [1]; [11]) was “agonist”.
For `CC(=O)COc1ccc(NC(=O)CN2C(=O)c3ccc([N+](=O)[O-])cc3C2=O)cc1` [Compound 18], the “% inhibition at 10μM” value (LPA3 [1]; [11]) was “Agonist”.
